Experimental data: ChEMBL document CHEMBL4732065 (Eur J Med Chem, 2021)

What was measured:
Cytochrome P450 1B1 = molecular target: T1, Cytochrome P450 1B1 (Homo sapiens, UniProt Q16678); assay: Inhibition of recombinant human CYP1B1 using 7-ethoxyresorufin as substrate after 35 mins in presence of NADP+ by EROD assay
T1 sequence (Q16678 whole entry): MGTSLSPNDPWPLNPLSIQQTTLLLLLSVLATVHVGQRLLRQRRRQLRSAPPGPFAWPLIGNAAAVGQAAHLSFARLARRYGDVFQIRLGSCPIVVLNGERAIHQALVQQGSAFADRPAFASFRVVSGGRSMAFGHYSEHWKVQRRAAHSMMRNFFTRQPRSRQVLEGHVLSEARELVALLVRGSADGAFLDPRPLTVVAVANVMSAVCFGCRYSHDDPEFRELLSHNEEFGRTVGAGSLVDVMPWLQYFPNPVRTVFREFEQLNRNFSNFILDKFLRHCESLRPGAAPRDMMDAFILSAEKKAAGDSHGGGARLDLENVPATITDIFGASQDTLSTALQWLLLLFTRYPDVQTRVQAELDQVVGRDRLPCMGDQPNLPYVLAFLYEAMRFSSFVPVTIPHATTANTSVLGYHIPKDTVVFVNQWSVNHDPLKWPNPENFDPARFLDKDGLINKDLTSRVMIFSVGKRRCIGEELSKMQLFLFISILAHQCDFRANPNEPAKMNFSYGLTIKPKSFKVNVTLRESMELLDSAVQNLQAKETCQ
In short: (§1)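 Recombinant human CYP1 Supersomes co-expressing P450 reductase; 20 fmol CYP1B1, 10 fmol CYP1A1 or 60 fmol CYP1A2 per well. Incubated at 37 °C (1B1 35 min, 1A1 15 min, 1A2 50 min).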

Cytochrome P450 1A1 = molecular target: T2, Cytochrome P450 1A1 (Homo sapiens, UniProt P04798); assay: Inhibition of recombinant human CYP1A1 using 7-ethoxyresorufin as substrate after 15 mins in presence of NADP+ by EROD assay; type: ADME
T2 sequence (P04798 whole entry): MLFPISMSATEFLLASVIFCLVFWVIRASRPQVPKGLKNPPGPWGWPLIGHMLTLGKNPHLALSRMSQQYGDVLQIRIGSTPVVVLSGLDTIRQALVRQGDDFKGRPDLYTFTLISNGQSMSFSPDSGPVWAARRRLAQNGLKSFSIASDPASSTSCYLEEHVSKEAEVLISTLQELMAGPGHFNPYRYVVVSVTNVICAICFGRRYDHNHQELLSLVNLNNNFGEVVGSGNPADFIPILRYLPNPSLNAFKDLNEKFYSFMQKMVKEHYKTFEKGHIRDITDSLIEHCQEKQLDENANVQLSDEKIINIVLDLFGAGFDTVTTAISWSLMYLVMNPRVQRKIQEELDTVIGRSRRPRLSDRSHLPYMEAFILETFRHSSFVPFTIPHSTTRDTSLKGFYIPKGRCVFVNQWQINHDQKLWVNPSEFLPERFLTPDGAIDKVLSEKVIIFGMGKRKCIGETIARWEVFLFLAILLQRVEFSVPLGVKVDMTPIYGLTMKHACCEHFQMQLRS
In short: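 Recombinant human CYP1 Supersomes co-expressing P450 reductase; 20 fmol CYP1B1, 10 fmol CYP1A1 or 60 fmol CYP1A2 per well. Incubated at 37 °C (1B1 35 min, 1A1 15 min, 1A2 50 min). Stopped with cold methanol; fluorescence read at 544/590 nm; triplicates.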

Cytochrome P450 1A2 = molecular target: T3, Cytochrome P450 1A2 (Homo sapiens, UniProt P05177); assay: Inhibition of recombinant human CYP1A2 using 7-ethoxyresorufin as substrate after 50 mins in presence of NADP+ by EROD assay; type: ADME; in short: as §1
T3 sequence (P05177 whole entry): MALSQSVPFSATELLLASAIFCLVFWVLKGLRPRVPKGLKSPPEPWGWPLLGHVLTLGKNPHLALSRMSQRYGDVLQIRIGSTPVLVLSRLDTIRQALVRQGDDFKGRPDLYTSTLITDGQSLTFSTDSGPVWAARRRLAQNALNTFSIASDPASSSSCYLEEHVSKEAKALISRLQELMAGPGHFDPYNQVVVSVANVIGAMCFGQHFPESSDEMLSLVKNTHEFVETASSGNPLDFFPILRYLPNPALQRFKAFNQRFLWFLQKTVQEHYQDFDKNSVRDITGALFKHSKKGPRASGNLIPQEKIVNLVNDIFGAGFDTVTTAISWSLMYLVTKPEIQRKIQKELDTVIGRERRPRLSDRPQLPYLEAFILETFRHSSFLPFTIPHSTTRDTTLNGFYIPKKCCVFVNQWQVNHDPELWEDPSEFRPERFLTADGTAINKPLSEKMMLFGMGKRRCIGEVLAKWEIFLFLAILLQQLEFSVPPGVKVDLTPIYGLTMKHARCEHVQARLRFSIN

Homo sapiens [1] = species on record: Homo sapiens; assay: Selectivity index, ratio of IC50 for recombinant human CYP1A1 to IC50 for recombinant human CYP1B1
Homo sapiens [2] = species on record: Homo sapiens; assay: Selectivity index, ratio of IC50 for recombinant human CYP1A2 to IC50 for recombinant human CYP1B1

Compound	IC50 (Cytochrome P450 1B1) [nM]	IC50 (Cytochrome P450 1A1) [nM]	IC50 (Cytochrome P450 1A2) [nM]	Ratio IC50 (Homo sapiens [1])	Ratio IC50 (Homo sapiens [2])
COc1ccc(OC)c2c1c(OC)cc1c(=O)cc(-c3cc4ccccc4o3)oc12	0.87	10.1	> 1000	11.6	> 1150
COc1ccc(OC)c2c1c(OC)cc1c(=O)cc(-c3ccncc3N)oc12	24.8	31.6	> 1000	1.3	> 40.3
COc1ccc(OC)c2c1c(OC)cc1c(=O)cc(-c3cccnc3O)oc12	> 1000	152	> 1000		
COc1ccc(OC)c2c1c(OC)cc1c(=O)cc(-c3ccc(Br)cn3)oc12	1.3	38.9	623	29.9	479
COc1ccc(OC)c2c1c(OC)cc1c(=O)cc(-c3ccnc(N)c3)oc12	20.6	15.3	> 1000	0.7	> 48.5
COc1ccc(OC)c2c1c(OC)cc1c(=O)cc(-c3cncc(O)c3)oc12	10.3	80.9	> 1000	7.9	> 97.1
COc1ccc(OC)c2c1c(OC)cc1c(=O)cc(-c3ccnc(F)c3)oc12	0.93	38.9	518	41.8	557
COc1ccc(OC)c2c1c(OC)cc1c(=O)cc(-c3cncc(N)c3)oc12	22.9	18.8	628	0.8	27.4
COc1ccc(OC)c2c1c(OC)cc1c(=O)cc(-c3cccnc3)oc12	1	7.6	117	7.6	117
COc1ccc(OC)c2c1c(OC)cc1c(=O)cc(-c3cccc(N4CCOCC4)c3)oc12	14.9	132	> 1000	8.9	> 67.1
COc1ccc(OC)c2c1c(OC)cc1c(=O)cc(-c3c[nH]c4ncccc34)oc12	189	23.8	> 1000	0.1	> 5.3
COc1ccc(OC)c2c1c(OC)cc1c(=O)cc(-c3cc(Cl)ccn3)oc12	0.84	9.9	> 1000	11.8	> 1190
COc1ccc(OC)c2c1c(OC)cc1c(=O)cc(-c3ccnc(Cl)c3)oc12	1.1	91.6	> 1000	83.3	> 909
COc1ccc(OC)c2c1c(OC)cc1c(=O)cc(-c3cc(Cl)cc(N4CCN(C)CC4)c3)oc12	519	> 1000	> 1000	> 1.9	> 1.9
COc1ccc(OC)c2c1c(OC)cc1c(=O)cc(-c3ccc(Cl)cn3)oc12	0.14	1.6	208	11.4	1490
COc1ccc(OC)c2c1c(OC)cc1c(=O)cc(-c3cccc(N4CCN(C)CC4)c3)oc12	> 1000	> 1000	> 1000		
COc1ccc(OC)c2c1c(OC)cc1c(=O)cc(-c3cccc(Cl)n3)oc12	0.3	5.7	349	19	1160
